28 compounds from ChEMBL document CHEMBL3822419, “Rational Design of Potent and Selective Inhibitors of an Epoxide Hydrolase Virulence Factor from Pseudomonas aeruginosa” (J Med Chem, 2016) can be followed below.

As usually defined, the IC50 is the concentration needed to halve the response being measured. For orientation: inhibition means the share of the control response that was lost under treatment. For orientation: thermodynamic solubility means solubility found after equilibrating the solid with the medium. The term EC50 denotes the concentration that produces a half-maximal response.

In brackets after ≈: the same amount, converted by molar mass. Bounds are passed on as bounds.

The nature of data set [1]: Stability in human liver microsomes assessed as compound remaining measured after 60 mins in presence of NADPH by LC-MS/MS analysis. As to conditions: read-out: Stability. Format: ADME.
Data set [2] in a line: Inhibition of Pseudomonas aeruginosa recombinant His-tagged CFTR inhibitory factor expressed in expressed in Top10 Escherichia coli cells assessed as formation of 6-methoxy-2-naphthaldehyde preincubated for 5 mins followed by addition of CMNGC as substrate measured for 10 mins in presence of BSA by fluorescent-based assay.
The nature of data set [3]: Antagonist activity at thyroid hormone receptor in rat GH3 cells expressing TRE at 10 uM measured after 24 hrs in presence of T3 by luciferase reporter gene assay. The format is cell-based. As to conditions: GH3, 24 h. Summed up: (§1)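 GH3.TRE-Luc cells grown in regular growth medium, then seeded into 24-well plates for 24 h. Cells exposed 24 h with or without T3 plus test chemical in DMSO, kept at 0.5% (v/v) in exposure medium. Viability by total protein (BCA assay). Luciferase activity read on lysed cells.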
For orientation: Reporter assays use an easily measured gene product as a stand-in for the process of interest.

Data set [4] can be described thus: Equilibrium solubility of the compound in sodium phosphate buffer at pH 7.4 measured after 24 hrs by LC-MS/MS analysis. Format: physicochemical.
Data set [5] addresses T1, Bifunctional epoxide hydrolase 2 (Homo sapiens, UniProt P34913).
T1 sequence (P34913 whole entry): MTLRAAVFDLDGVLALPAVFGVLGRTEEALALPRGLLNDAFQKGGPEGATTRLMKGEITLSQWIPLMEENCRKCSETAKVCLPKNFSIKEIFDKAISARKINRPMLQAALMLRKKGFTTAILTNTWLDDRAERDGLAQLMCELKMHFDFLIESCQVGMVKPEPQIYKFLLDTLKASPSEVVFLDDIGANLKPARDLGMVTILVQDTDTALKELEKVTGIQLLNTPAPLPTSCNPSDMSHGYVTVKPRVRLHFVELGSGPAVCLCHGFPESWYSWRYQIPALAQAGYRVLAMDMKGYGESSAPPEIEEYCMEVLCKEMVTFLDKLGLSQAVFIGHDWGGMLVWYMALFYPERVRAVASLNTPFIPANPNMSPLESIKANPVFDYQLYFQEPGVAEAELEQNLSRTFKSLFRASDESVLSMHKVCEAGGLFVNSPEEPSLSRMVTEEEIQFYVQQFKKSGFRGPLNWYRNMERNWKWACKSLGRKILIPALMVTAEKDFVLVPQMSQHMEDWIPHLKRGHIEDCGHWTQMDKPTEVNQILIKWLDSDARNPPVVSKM
Kind of data set: Inhibition of recombinant human sEH expressed in insect High Five cells preincubated for 5 mins followed by addition of t-DPPO as substrate measured after 10 mins by liquid scintillation counter method. The format is cell-based, BTI-TN-5B1-4.

For the next data set, the system named is Liver microsome. Kind of data set: Half life in human liver microsomes measured after 60 mins in presence of NADPH by LC-MS/MS analysis. The format is ADME. As to conditions: 1 h. A general note: Microsomes from liver hold many membrane-bound enzymes, among them those of drug oxidation.
The nature of data set [6]: Stability in rat GH3 cells expressing TRE and luciferase gene assessed as percentage remaining at 10 uM measured after 24 hrs. As to conditions: read-out: Stability. Format: ADME, cell-based. A digest of the protocol:
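Compound at 10 µM initial concentration incubated 24 h with GH3.TRE-Luc cells. Read-out is percentage of compound remaining, given as mean±SD.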

A short description of data set [7]: Protein binding in Balb/c mouse plasma at 1 uM by rapid equilibrium dialysis method. The format is ADME, cell-free. Summed up:
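Mouse plasma protein binding measured at 1 µM compound by rapid equilibrium dialysis.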
In general terms: In equilibrium dialysis only unbound substance equilibrates across the membrane.

For another data set, the target named is T2, Epoxide hydrolase 1 (Homo sapiens, UniProt P07099).
T2 sequence (P07099 whole entry): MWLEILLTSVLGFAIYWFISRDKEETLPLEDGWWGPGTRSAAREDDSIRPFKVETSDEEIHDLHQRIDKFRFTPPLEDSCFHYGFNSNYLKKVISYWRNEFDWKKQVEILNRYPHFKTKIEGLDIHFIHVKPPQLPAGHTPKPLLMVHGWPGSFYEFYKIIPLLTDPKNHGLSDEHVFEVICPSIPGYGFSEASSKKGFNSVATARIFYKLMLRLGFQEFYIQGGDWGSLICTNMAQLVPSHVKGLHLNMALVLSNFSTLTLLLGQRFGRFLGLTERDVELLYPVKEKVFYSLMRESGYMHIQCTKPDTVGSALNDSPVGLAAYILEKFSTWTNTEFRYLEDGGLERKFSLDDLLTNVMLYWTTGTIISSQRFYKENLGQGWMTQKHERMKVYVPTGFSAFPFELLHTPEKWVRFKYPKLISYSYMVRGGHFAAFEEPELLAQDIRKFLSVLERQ
Description: Inhibition of recombinant human mEH expressed in baculovirus expression system assessed as formation of 6-methoxy-2-naphthaldehyde preincubated for 5 mins followed by addition of CMNGC as substrate by fluorescent-based assay.

Data set [8] is described as follows: Agonist activity at thyroid hormone receptor in rat GH3 cells expressing TRE measured after 24 hrs in presence of T3 by luciferase reporter gene assay. Format: cell-based. As to conditions: GH3, 24 h. Summed up:
as §1

A further data set relates to GH3. Description: Cytotoxicity against rat GH3 cells expressing TRE and luciferase gene assessed as cell viability. Format: cell-based. Summed up:
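GH3.TRE-Luc cells were seeded in 24-well plates for 24 h, then exposed for 24 h to test chemical in DMSO (0.5% v/v final), with or without T3. Viability per well was taken as total protein by BCA assay. Compounds were tested up to 10 µM.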

The nature of data set [9]: Cytotoxicity against human CFBE cells at 10 uM by Cytotox 96 non-radioactive cytotoxicity assay. The format is cell-based.

Turning to `CCC(=O)Nc1cc(Cl)c(Oc2ccc(O)c(-c3ccccc3)c2)c(Cl)c1`, the remaining at 1 h in data set [1] is 63%. Moreover, the IC50 in data set [2] amounted to 1.4 µM.
As to `CCC(=O)Nc1cc(Cl)c(Oc2ccc(O)c(-c3cccc(C(N)=O)c3)c2)c(Cl)c1`, in [2], the half-maximal inhibitory concentration (IC50) came to 0.46 µM.
Consider `CC(C)c1cc(Oc2c(Br)cc(N)cc2Br)ccc1O`, for which, in data set [2], the IC50 was found to be 9.7 µM.
The same measure, in the same setting: the same measure for `CCC(=O)Nc1cc(Br)c(Oc2ccc(O)c(C(C)C)c2)c(Br)c1`: 7.5 µM.
Take `CCC(=O)Nc1cc(Cl)c(Oc2ccc(O)c(-c3ccc(C(C)=O)cc3)c2)c(Cl)c1`: the inhibition at 10 µM in [3] was found to be 33%. This compound gave a thermodynamic solubility at 24 h in [4] of under 0.04 µM. For the same compound, the IC50 was 7.7 µM in data set [5], 97.8 µM at Epoxide hydrolase 1 and 0.35 µM in data set [2]. The t1/2 in the data set on Liver microsome is 5.7 min. In addition, the remaining at 24 h, 10 µM in [6] is 74%. The compound further registered a PPB in data set [7] of over 99%. For the same compound, the EC50 in [8] is over 10 µM.
Turning to `CCOC(=O)CC(=O)Nc1cc(Cl)c(Oc2ccc(O)c(Br)c2)c(Cl)c1`, the IC50 in [2] stood at 4.9 µM.
Consider `C#Cc1cc(Oc2c(Cl)cc(NC(=O)CC(=O)OCC)cc2Cl)ccc1O`, for which the IC50 in data set [2] was determined as 2.9 µM.
On the same count and under the same terms, the result for `CCOC(=O)CC(=O)Nc1cc(Cl)c(Oc2ccc(O)c(C(C)C)c2)c(Cl)c1` reads 3.8 µM; that for `CC(C)c1cc(Oc2c(Br)cc(NC(=O)CCC(=O)O)cc2Br)ccc1O`, 3.2 µM.
With `CCOC(=O)CC(=O)Nc1cc(Br)c(Oc2ccc(OC)c(C(C)C)c2)c(Br)c1`, in data set [2], the half-inhibitory concentration (IC50) is over 25 µM.
For `CCC(=O)Nc1cc(Cl)c(Oc2ccc(O)c(-c3cccc(C#N)c3)c2)c(Cl)c1`, the IC50 in data set [2] was 0.58 µM.
For `CCOC(=O)CC(=O)Nc1cc(Br)c(Oc2ccc(O)c(C(C)C)c2)c(Br)c1`, the IC50 in data set [2] was determined as 6.7 µM.
`CCOC(=O)CC(=O)Nc1ccc(Oc2ccc(O)c(C(C)C)c2)c(Cl)c1`: the IC50 in data set [2] came out at 11.6 µM.
Turning to `CCC(=O)Nc1cc(Cl)c(Oc2ccc(O)c(-c3ccc(NC(C)=O)cc3)c2)c(Cl)c1`, the IC50 in [2] amounted to 15.6 µM.
For `CCC(=O)Nc1cc(Cl)c(Oc2ccc(O)c(-c3ccc(S(N)(=O)=O)cc3)c2)c(Cl)c1`, the IC50 in data set [2] worked out at 2 µM.
Still for that read-out and setting: the same measure for `CCOC(=O)CCC(=O)Nc1cc(Br)c(Oc2ccc(O)c(C(C)C)c2)c(Br)c1`: 5.5 µM; for `CCC(=O)Nc1cc(Cl)c(Oc2ccc(O)c(-c3ccc(C(=O)O)cc3)c2)c(Cl)c1`: 10.5 µM.
Turning to `CCC(=O)Nc1cc(Cl)c(Oc2ccc(O)c(-c3ccc(C(N)=O)cc3)c2)c(Cl)c1`, the inhibition at 10 µM in data set [3] is 66%. For the same compound, the solubility (thermodynamic) at 24 h in [4] is 0.17 µM (≈ 0.0757 µg/mL). In addition, the concentration for half-maximal inhibition (IC50) turned out to be 8.6 µM in [5], 17.2 µM on Epoxide hydrolase 1 and 0.35 µM in data set [2]. In the data set on Liver microsome, the t1/2 was 15 min. Also, the remaining at 24 h, 10 µM in data set [6] is 106%. The Activity entry (in the data set on GH3; in data set [9]) was “Non-toxic” throughout. The compound further returned a PPB in [7] of over 99%. In addition, the EC50 in data set [8] is over 10 µM.
Take `CCC(=O)Nc1cc(Cl)c(Oc2ccc(O)c(-c3ccc(NC(N)=O)cc3)c2)c(Cl)c1`: the inhibition at 10 µM in data set [3] turned out to be 28%. Also, the thermodynamic solubility at 24 h in [4] was 21 µM (≈ 9.67 µg/mL). The IC50 in data set [5] turned out to be 7.5 µM; at Epoxide hydrolase 1 it was 26.3 µM; in [2], 0.29 µM. Further, the t1/2 in the data set on Liver microsome was 29 min. Also, the remaining at 24 h, 10 µM in data set [6] is 103%. For the same compound, the Activity entry (in the data set on GH3; in data set [9]) was “Non-toxic” throughout. For the same compound, the PPB in data set [7] is listed as over 99%. Further, the 50% effective concentration (EC50) in data set [8] is over 10 µM.
As for `CCOC(=O)CC(=O)Nc1cc(Br)c(Oc2cccc(C(C)C)c2)c(Br)c1`, the IC50 in data set [2] is over 50 µM.
With `CCCCCCCCCSC(C)C(N)=O` (configuration not stated), the IC50 on Epoxide hydrolase 1 is 6 µM.
In the case of `CCOC(=O)CC(=O)Nc1cc(Cl)c(Oc2ccc(O)c(C(F)(F)F)c2)c(Cl)c1`, the half-maximal inhibitory concentration (IC50) in [2] was found to be 3 µM.
For `CCC(=O)Nc1cc(Cl)c(Oc2ccc(O)c(-c3ccc(C#N)cc3)c2)c(Cl)c1`, in data set [2], the IC50 turned out to be 11.9 µM.
The same measure, in the same setting: the same measure for `CCOC(=O)CC(=O)Nc1cc(Cl)c(Oc2ccc(O)c(I)c2)c(Cl)c1`: 3.8 µM; for `CCOC(=O)CC(=O)Nc1cc(Cl)c(Oc2ccc(O)cc2)c(Cl)c1`: over 50 µM.
Turning to `CCOC(=O)CC(=O)Nc1cc(Cl)c(Oc2ccc(O)cc2Br)c(Cl)c1`, the half-maximal inhibitory concentration (IC50) in data set [2] was found to be 29.3 µM.
For `CC(=O)Nc1cc(Br)c(Oc2ccc(O)c(C(C)C)c2)c(Br)c1`, the 50% inhibitory concentration (IC50) in [2] was 8.8 µM.
On to `CCC(=O)Nc1cc(Cl)c(Oc2ccc(O)c(-c3ccc(C(=O)NC)cc3)c2)c(Cl)c1`, for which, in data set [2], the IC50 amounted to 1.7 µM.
